# Assay outcomes as filed in PubChem BioAssay.
# NPY-Y2 antag: NPY-Y2 receptor antagonists, primary screen, cell-based | Neuropeptide Y receptor type 2 (Homo sapiens), P49146 | NPY-Y2 expressing cells, antagonist mode | inhibition, % at 2.7 µM | 140,000 compounds, 0.99% hits; in the data active = inhibition above about 17%;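 note: 0% = vehicle with agonist challenge and 100% = reference antagonist with challenge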
# Target sequence (P49146 whole entry, looked up): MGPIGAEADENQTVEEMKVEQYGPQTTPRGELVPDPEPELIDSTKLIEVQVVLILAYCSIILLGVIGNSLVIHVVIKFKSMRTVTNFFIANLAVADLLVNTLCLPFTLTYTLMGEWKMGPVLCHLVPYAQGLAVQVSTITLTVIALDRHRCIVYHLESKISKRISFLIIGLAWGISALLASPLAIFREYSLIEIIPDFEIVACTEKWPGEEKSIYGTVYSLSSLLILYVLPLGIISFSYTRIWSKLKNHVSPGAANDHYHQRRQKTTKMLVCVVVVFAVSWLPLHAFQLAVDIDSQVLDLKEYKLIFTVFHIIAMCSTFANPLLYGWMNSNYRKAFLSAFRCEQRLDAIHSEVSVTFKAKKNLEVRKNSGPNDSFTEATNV
# NPY-Y1 PAM-ag: NPY-Y1 receptor potentiators or agonists, primary screen, cell-based; Neuropeptide Y receptor type 1 (Homo sapiens), P25929; NPY-Y1 expressing cells, potentiator/agonist activation; activation, % at 3.6 µM; 220,000 compounds, 0.37% hits; in the data active = activation above about 33%, passing the limit was not always enough;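 note: cells stimulated with NPY at EC10 then isoproterenol at EC100; 0% = low agonist plus stimulus and 100% = saturating agonist plus stimulus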
# NPY-Y1 antag: NPY-Y1 receptor antagonists, primary screen, cell-based | HEK293-CNG Y1 cells, membrane potential fluorescence; NPY at EC95, then isoproterenol | inhibition, % at 3.6 µM | 200,000 compounds, 1% hits;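 active = inhibition above the campaign mean inhibition of all tested compounds plus 3 SD, cut at about 20% in these data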;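 note: 0% = DMSO wells given NPY plus isoproterenol and 100% = isoproterenol alone without NPY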
#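 Assay system: HEK293 Y1/CNG channel cell line; Doses: single compound dose of 3.6 µM, 0.4% DMSO; Timing: dye 3 h, compound 60 min room temperature, stimulation 45 min; Technique: Membrane-potential fluorescent dye readout; Measure: % inhibition of NPY effect.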
# NPY2 pot ag: NPY-Y2 potentiators or agonists, primary screen, cell-based | cells expressing NPY-Y2, potentiator/agonist read-out | 220,000 compounds, 0.45% hits | Neuropeptide Y receptor type 2 (Homo sapiens), P49146 | activation, % at 3.6 µM; in the data active = activation above about 27%;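 note: cells stimulated with NPY near EC25 plus isoproterenol at EC100; 0% = vehicle plus submaximal agonist and 100% = vehicle plus saturating agonist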
# NPY-Y2 confirm: NPY-Y2 potentiators or agonists, confirmation, cell-based. shares compounds with NPY2 pot ag. cell-based NPY-Y2 potentiator/agonist assay. activation, % at 3.6 µM. 450 compounds, 20% hits; in the data active = activation above about 33%
# NPY-Y1 counter: NPY-Y1 potentiators or agonists, counter-screen for NPY-Y2 potentiator project, cell-based, fluorescence. shares compounds with NPY2 pot ag. Y1 HEK293-CNG cells, membrane potential fluorescence. activation, % at 3.6 µM. 450 compounds, 20% hits. AID 1651, 2009; in the data active = activation above about 45%;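 note: cells stimulated with submaximal NPY then isoproterenol with phosphodiesterase inhibitor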
# NPY-Y1 agonist 2: NPY-Y1 direct agonists, selectivity assay for NPY-Y2 potentiator project, cell-based, fluorescence; shares compounds with NPY2 pot ag; activation, % at 3.6 µM; HEK293 Y1-CNGC, membrane potential fluorescence, agonism; 450 compounds, 37% hits;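 active = activation above the mean of DMSO-only control wells plus 3 SD, cut at about 18% in these data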;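 note: cells stimulated with 1 µM isoproterenol plus the PDE inhibitor Ro 20-1724; 0% = isoproterenol with DMSO and no NPY and 100% = 40 nM NPY; Y1 agonists lower the membrane potential dye signal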
# CNGC inh: CNGC cAMP sensor activity inhibitors, counter-screen for NPY-Y2 potentiator project, cell-based, HEK293-CNG parental, membrane potential fluorescence; shares compounds with NPY2 pot ag; isoproterenol cAMP; inhibition, % at 3.6 µM; 450 compounds, 32% hits;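 active = inhibition above the control-well mean plus 3 SD of those wells, cut at about 22% in these data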;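 note: 0% = DMSO with isoproterenol and 100% = DMSO without isoproterenol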
# Y2 agonist ctr: NPY-Y2 direct agonists, counter-screen for NPY-Y2 potentiator project, cell-based, fluorescence. shares compounds with NPY2 pot ag. 450 compounds, 56% hits. HEK293 Y2/CNGC cells, membrane potential fluorescence, agonist mode. activation, % at 3.6 µM;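 active = activation above the mean of solvent-only control wells plus 3 SD, cut at about 10% in these data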;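 note: cells stimulated by isoproterenol with no NPY added so direct agonism is tested; 0% = DMSO with isoproterenol alone and 100% = NPY at EC100 plus isoproterenol; agonism lowers probe fluorescence through less cAMP and CNG channel opening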
# * hit, by the source's call; . = no result shown. In the library only some 1.8% were active in any assay of this set; here they are far more common.
SMILES,NPY-Y2 antag,NPY-Y1 PAM-ag,NPY-Y1 antag,NPY2 pot ag,NPY-Y2 confirm,NPY-Y1 counter,NPY-Y1 agonist 2,CNGC inh,Y2 agonist ctr
COc1cccc(C(=O)Nc2ccc(F)cc2F)c1,6,-2,4,4,.,.,.,.,.
CC(=O)C1=C(C)N(CC2CC2)C(=O)N[C@H]1c1ccc(Br)cc1,1,-13,-3,-2,.,.,.,.,.
CCc1ccc(C(=O)NN(C(=O)c2ccc(CC)cc2)C(C)(C)C)cc1,3,37,-6,35*,44*,61*,58*,47*,34*
CCN(CC)S(=O)(=O)c1ccc(/C=C/C(=O)OCC(=O)N(C(C)C)C(C)C)cc1,.,-2,-1,47*,-1,9,-8,7,6
Cc1cc2ncn(-c3ncnc4sc(C)c(C)c34)c2cc1C,4,-18,5,-10,.,.,.,.,.
Cc1ccc(C(=O)NC(=S)Nc2ccc(Oc3ccc(Cl)cc3)cc2)cc1,1,-10,2,3,.,.,.,.,.
CCc1ccc(N(CC(=O)Nc2nc3ccc(C)cc3s2)S(=O)(=O)c2c(C)noc2C)cc1,2,26,1,31*,28,30,45*,33*,49*
CCOC(=O)N1CCN(CC(O)COC2CC(C)CCC2C(C)C)CC1 (stereo unspecified),4,-22,7,-24,.,.,.,.,.
COc1cccc(N2CCN(c3ncnc4c3[nH]c3ccc(F)cc34)CC2C)c1 (stereo unspecified),8,-25,57*,39*,-4,-27,-40,-41,8
CC(C)C(C)NC(=O)COC(=O)c1cc(S(=O)(=O)N(C)C)ccc1N1CCCC1 (stereo unspecified),.,-10,1,6,.,.,.,.,.
Cc1ccc(C(=O)N2CC3(C)CN(C(=O)c4ccc(C)cc4)CC(C)(C2)C3=O)cc1,0,14,2,30*,-2,0,0,-3,-6
COc1ccc(NC(=O)COc2ccc(C(=O)NC3CCCc4ccccc43)cc2OC)cc1 (stereo unspecified),4,-10,-5,4,.,.,.,.,.
CCCCCn1c2c(c(=N)c3ccccc31)CCC2,.,-46,.,4,.,.,.,.,.
NC(=O)NC(=O)COC(=O)c1ccccc1OCc1ccc(F)cc1,.,15,.,0,.,.,.,.,.
S=C(Nc1ccc(Nc2ccccc2)cc1)Nc1ccccn1,.,30,-12,33*,19,3,10,4,14*
CCCOc1ccc(/C=N/Nc2ccc(C(=O)O)cc2)c(OCCC)c1,.,15,1,30*,13,17,11,9,21*
CC1CCCC(NC(=O)CCC(=O)c2ccc(F)cc2)C1C (stereo unspecified),.,-23,.,-25,.,.,.,.,.
O=c1cc(N=Nc2ccc(Cl)cc2)[nH]c(=O)[nH]1,.,24,.,-37,.,.,.,.,.
Cc1ccc(N2CCN(C(=O)NC3CCCCC3)CC2C)cc1 (stereo unspecified),.,23,.,-10,.,.,.,.,.
CN1CCCC(CC2Oc3ccccc3Sc3ccccc32)C1 (stereo unspecified),8,-25,13,5,.,.,.,.,.
COC(=O)C1=CN(Cc2ccc(OC)cc2)C=C(C(=O)OC)C1c1ccsc1,.,7,9,-9,.,.,.,.,.
CCN(CC)c1ccc(N=Nc2nn(C)c(C)c2[N+](=O)[O-])cc1,-2,5,-3,14,.,.,.,.,.
Nc1nnc(CC(=O)N/N=C/c2ccc(-c3ccc(Cl)cc3Cl)o2)s1,.,-9,.,-16,.,.,.,.,.
COc1ccccc1N=Nc1nc(-c2ccccc2)c(-c2ccccc2)[nH]1,-3,26,-7,22,.,.,.,.,.
O=C(O)C1CC=CCC1C(=O)N1CCN(c2nc(-c3ccccc3)c3ccccc3n2)CC1 (stereo unspecified),7,43,14,37*,17,2,18*,-6,14*
SMILES,NPY-Y2 antag,NPY-Y1 PAM-ag,NPY-Y1 antag,NPY2 pot ag,NPY-Y2 confirm,NPY-Y1 counter,NPY-Y1 agonist 2,CNGC inh,Y2 agonist ctr
Oc1ccc(Cl)cc1Cc1cc(Cl)ccc1O,-4,65,-8,62*,39*,35,36*,28*,32*
CCOC(=O)c1c(-c2ccccc2Cl)csc1NC(=O)c1cc(S(=O)(=O)N2CCOCC2)ccc1C,2,-23,5,-4,.,.,.,.,.
Fc1nc(F)c(F)c(NCCCNc2c(F)c(F)nc(F)c2F)c1F,.,34,-7,28*,19,24,25*,23*,32*
COC(=O)CN1C(=S)N(c2ccc(Cl)cc2)C(=O)C1CC(=O)Nc1ccc(F)cc1 (stereo unspecified),-4,32,-8,30*,33,58*,43*,46*,38*
O=C1C2CC=CCC2C(=O)N1c1ccc(NCCc2ccc(O)cc2)c([N+](=O)[O-])c1 (stereo unspecified),-2,40,-10,46*,5,-2,4,10,13*
N#C/C(=N\Nc1ccc(Cl)cc1)C(=O)c1ccsc1,.,36,.,59*,13,-10,-5,-1,6
CCOC(=O)Nc1ccc2c(c1)N(C(=O)N1CCN(C)CC1)c1ccccc1S2,3,11,3,-7,.,.,.,.,.
c1ccc2c(-c3csc(-c4ccncc4)n3)c[nH]c2c1,.,34,-11,33*,28,53*,51*,39*,34*
CCCCn1c(=N)n(CC(O)c2ccccc2)c2ccccc21 (stereo unspecified),.,7,.,-35,.,.,.,.,.
O=C(Nc1ccc(S(=O)(=O)Nc2nccs2)cc1)c1cc(-c2ccccc2Cl)nc2ccccc12,5,10,-2,34*,14,17,6,8,10
CCc1[nH]nc2c1C(c1cccc(OC(=O)N3CCOCC3)c1)C(C#N)=C(N)O2 (stereo unspecified),5,-2,11,4,.,.,.,.,.
CC1(C)C(=O)OC(/C=C\c2ccccc2)C(C)(C)C1=O (stereo unspecified),.,17,-1,33*,-7,-5,-18,-6,-11
Cc1ccc2nc(N(CCN(C)C)C(=O)/C=C/c3cccs3)sc2c1,5,17,6,52*,91*,107*,89*,86*,97*
